Test results published in PubChem BioAssay.
Activity calls are given as the source filed them.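 The calls were made as follows, unless noted: active = inhibition at or above 50% at 10 µM; inactive = inhibition below 50%.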

Columns and labels:
[1] = inhibitors of TNFa-induced NFkB p65 translocation, primary screen, imaging, HUVEC, MLSMR starter and 10KST1 sets (AID 438;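 active = inhibition above 20% together with a positive visual image hit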;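 also: compound added about 3h40 before a 20 min TNFalpha stimulation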;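 as to inhibition: signal is the nuclear over cytoplasmic p65 intensity ratio per well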); conditions: HUVEC TNFa-induced p65 nuclear translocation; cell count: measured here: nuclei count (cytotoxicity indicator), at 2.08 µM; inhibition: at 2 µM, stronger effect = higher value, 0% TNFa-plus-vehicle, 100% no-TNFa wells
[2] = reduction of polyQ htt aggregates in cells – imaging, exon1htt(103Q)mCFP cells, high-content imaging, primary screen (AID 483;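 active = visual image review flags a hit and inhibition of aggregation exceeds 20%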;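 also: compound exposure lasted 3 days before fixation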;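 as to nuclei count: percent of the per-plate median nuclei count of sample wells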); conditions: exon1htt(103Q)mCFP cell line, aggregate imaging, at 2 µM; inhibition of aggregation: stronger effect = higher value; nuclei count: measured here: cell count, toxicity
[3] = endothelial E-selectin expression blockers – imaging, HUVEC, immunofluorescence, MLSMR starter and 10KST1 sets, primary screen (AID 487;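 active = visually confirmed hit in the image check and inhibition above 20%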;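 as to inhibition: signal is fraction of cell area covered by stained E-selectin grains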;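 as to nuclei count: 100% = median nuclei count of all wells on the same plate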); conditions: HUVEC TNFalpha-induced E-selectin immunofluorescence imaging, at 2 µM; inhibition: stronger effect = higher value; nuclei count: measured here: cell number, toxicity
[4] = target: Voltage-gated potassium channel subunit beta-2 (Rattus norvegicus) (UniProt P62483); test: inhibitors of rat Kvbeta2 reductase activity – biochemical, NADPH fluorescence, primary screen (AID 622;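 active = fluorescence slope higher than the sample average by over 3 SD, cut at about -0.22 in these data, passing the limit was not always enough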;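 also: slope of raw intensity against log time taken from 70 to 1610 s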); conditions: recombinant KvBeta, 4-cyanobenzaldehyde reduction, at 10 µM, stronger effect = higher value
Voltage-gated potassium channel subunit beta-2 (Rattus norvegicus), sequence (P62483 whole entry, looked up): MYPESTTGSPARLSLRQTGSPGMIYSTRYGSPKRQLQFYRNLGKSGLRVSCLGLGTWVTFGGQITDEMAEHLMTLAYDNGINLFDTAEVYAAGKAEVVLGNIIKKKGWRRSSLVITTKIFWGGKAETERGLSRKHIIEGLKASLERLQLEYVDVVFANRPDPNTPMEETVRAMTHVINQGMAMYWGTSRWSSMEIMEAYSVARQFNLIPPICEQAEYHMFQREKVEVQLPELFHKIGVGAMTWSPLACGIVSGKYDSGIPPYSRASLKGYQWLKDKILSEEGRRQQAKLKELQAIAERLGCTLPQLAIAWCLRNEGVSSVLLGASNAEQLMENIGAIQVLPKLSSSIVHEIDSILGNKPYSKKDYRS

[5] = target: Voltage-gated potassium channel subunit beta-2 (Rattus norvegicus) (UniProt P62483); test: enhancers of rat Kvbeta2 NADPH turnover – biochemical, NADPH fluorescence, primary screen (AID 623;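 active = NADPH fluorescence slope more negative than the mean of all samples by about 3 SD, 99.7% confidence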;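 also: fluorescence intensity change per second fitted from 20 to 320 s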); conditions: Recombinant KvBeta, NADPH fluorescence decrease slope, 10 min; at 10 µM; stronger effect = lower value
[6] = target: Alpha-2C adrenergic receptor (Homo sapiens) (UniProt P18825); test: compounds altering alpha2C-coupled GIRK flux – cell-based, HEK293 alpha2C/GIRK1/2, thallium flux, primary screen (AID 624;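 active = fluorescence slope after compound addition differing from the mean of all screened samples at 99.7% confidence, in either direction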;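 also: slope of fluorescence ratio to pre-addition baseline per second over 15 to 24 s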); conditions: thallium flux BTC fluorescence, at 10 µM, actives lie on both sides
Alpha-2C adrenergic receptor (Homo sapiens), sequence (P18825 whole entry, looked up): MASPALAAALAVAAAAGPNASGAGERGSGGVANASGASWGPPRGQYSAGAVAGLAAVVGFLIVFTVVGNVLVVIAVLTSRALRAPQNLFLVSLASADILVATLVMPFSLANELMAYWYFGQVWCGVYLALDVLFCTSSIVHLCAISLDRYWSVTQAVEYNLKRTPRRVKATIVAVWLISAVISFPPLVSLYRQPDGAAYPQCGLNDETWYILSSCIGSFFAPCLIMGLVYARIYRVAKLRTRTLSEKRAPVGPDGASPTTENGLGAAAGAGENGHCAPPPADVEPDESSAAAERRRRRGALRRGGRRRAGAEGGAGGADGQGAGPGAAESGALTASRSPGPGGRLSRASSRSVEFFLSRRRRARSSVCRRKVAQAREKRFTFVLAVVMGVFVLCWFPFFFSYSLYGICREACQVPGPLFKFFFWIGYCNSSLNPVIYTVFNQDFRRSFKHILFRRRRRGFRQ

[7] = inhibitors of larval lipid processing in zebrafish, primary screen, whole organism, PED6 fluorescence, gall bladder and intestine (AID 686;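 active = a full or partial loss of lipid-probe fluorescence in the fish gall bladder, intestine or both, judged by eye; inactive = no fluorescence loss, or compound toxic to the fish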;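 also: larvae 5 to 7 days old with five fish per well; signal comes from phospholipase A2 cleavage of quenched PED6 carried via bile; overnight exposure to compound and PED6 before scoring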); conditions: Zebrafish larvae PED6 lipid processing, fluorescence scoring; screened at 20 µM (by protocol)
In short: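 Doses: 20 µM single dose. Test system: live zebrafish larvae aged 5-7 days, whole organism. Quantity: five larvae per well. Measured by: By-eye fluorescence microscopy. Reagent: ingested quenched lipid PED6 at 100 nM. Read-out: visual per-well fluorescence inhibition score. Times: overnight exposure of larvae to compound plus PED6.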

[8] = blockers of RIG-like receptor reporter activation – cell-based, Sendai virus stimulus, luciferase, 10K MLSCN set, TLR/RLR signaling modifier project, primary screen (AID 602276); conditions: HEK293 RL24 IRF3 luciferase reporter, at 10 µM, stronger effect = higher value;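 also: firefly luciferase from ISG56 promoter only with Renilla not read in this screen; 0% = Sendai virus plus DMSO and 100% = medium plus DMSO without virus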
[9] = TLR3 IRF3 reporter activation blockers – cell-based, poly I:C stimulus, luciferase, 10K MLSCN set, primary screen (AID 602277;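 active = inhibition of the reporter signal at or above 50%; inactive = inhibition below 50%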); conditions: HEK293-TLR3 RL24 IRF3 luciferase reporter, at 10 µM, stronger effect = higher value

Row | SMILES | cell count [1] | inhibition [1] | inhibition of aggregation [2] | nuclei count [2] [%] | inhibition [3] | nuclei count [3] [%] | fluorescence slope [4] | NADPH fluorescence slope [5] | slope [6] | outcome [7] | inhibition [8] | inhibition [9]
1 | COc1cccc(NC(=O)N2CCCC2C(=O)Nc2ccc3c(c2)OCO3)c1 (centres undefined) | 649 | 5.8% (inactive) | -11.8% (inactive) | 57.5 | -117% (inactive) | 106 | -0.351 (inactive) | -6.1e-05 (inactive) | 0.00477 (inactive) | inactive | 13.7% (inactive) | 18.8% (inactive)
2 | CCN(C(=O)c1ccnc(C(C)(C)C)c1)c1ccccc1 | 334 | 4.4% (inactive) | -6.8% (inactive) | 99.8 | -63.1% (inactive) | 128 | -0.385 (inactive) | -1.8e-05 (inactive) | 0.0045 (inactive) | inactive | 13.6% (inactive) | 11.3% (inactive)
3 | COC(=O)c1sc(S(=O)(=O)N2CCN(c3ccccc3)CC2)c(C(=O)OC)c1C | 394 | 3.6% (inactive) | -23.7% (inactive) | 76.7 | -151% (inactive) | 117 | -0.385 (inactive) | -3.6e-05 (inactive) | 0.00645 (inactive) | inactive | 19.8% (inactive) | 22.7% (inactive)
4 | COC(=O)c1sccc1NC(=O)c1ccco1 | 474 | -11.9% (inactive) | 8.2% (inactive) | 90.7 | 19.6% (inactive) | 89.7 | -0.44 (inactive) | -3.5e-05 (inactive) | 0.00438 (inactive) | active; weak signal in gallbladder only | 2.56% (inactive) | -4.04% (inactive)
5 | COc1ccc(C/C(O)=C(\C#N)c2nc3ccccc3s2)cc1 | 783 | -1.1% (inactive) | 2.2% (inactive) | 98.5 | -15.3% (inactive) | 111 | -0.378 (inactive) | -3.1e-05 (inactive) | 0.0036 (inactive) | inactive; toxic | 0.322% (inactive) | 6.03% (inactive)
6 | CCN(CC)C(=O)C1CCN(CC2CC=CCC2)CC1 (centres undefined) | 377 | -8.2% (inactive) | 12.3% (inactive) | 110 | -22.3% (inactive) | 76.6 | -0.361 (inactive) | 2.7e-06 (inactive) | 0.00638 (inactive) | inactive | -1.94% (inactive) | 9.42% (inactive)
7 | COC(=O)C1=C(C)Nc2ncnn2C1c1ccco1 (centres undefined) | 303 | -4.2% (inactive) | -6.6% (inactive) | 100 | 5.2% (inactive) | 93.9 | -0.432 (inactive) | -6e-05 (inactive) | 0.00405 (inactive) | inactive | 15.5% (inactive) | 16.5% (inactive)
8 | O=C(CN1CCN(Cc2ccccc2)CC1)NCC1COc2ccccc2O1 (centres undefined) | 531 | -6.7% (inactive) | -7% (inactive) | 95.7 | -17.6% (inactive) | 94.9 | -0.356 (inactive) | -7.8e-05 (inactive) | 0.00497 (inactive) | inactive | 12.2% (inactive) | 98.2% (active)
9 | N#Cc1c(N)oc(-c2cccs2)c1-c1cccs1 | 508 | 2.6% (inactive) | -9.8% (inactive) | 93.1 | -29.4% (inactive) | 120 | -0.306 (inactive) | -3e-05 (inactive) | 0.00454 (inactive) | inactive | -45.9% (inactive) | 50.6% (active)
10 | CCOC(=O)N1CCN(C(=O)CN(C2CCCCC2)S(=O)(=O)c2ccc(F)cc2)CC1 | 645 | -10.7% (inactive) | 18.3% (inactive) | 81.3 | -51.6% (inactive) | 108 | -0.355 (inactive) | -7.3e-05 (inactive) | 0.00492 (inactive) | inactive | 21.5% (inactive) | 81.8% (active)
11 | CC1CCCC(C)N1CCNC(=O)C1CCN(S(=O)(=O)N2CCCCC2)CC1 (centres undefined) | 383 | 4.2% (inactive) | 17.2% (inactive) | 104 | -93.7% (inactive) | 115 | -0.384 (inactive) | 1.9e-05 (inactive) | 0.00471 (inactive) | inactive | -6.08% (inactive) | -0.147% (inactive)
12 | CCCCN1CN(S(=O)(=O)c2cccs2)c2nc3ccccc3nc21 | 253 | -13% (inactive) | 0.5% (inactive) | 83.1 | 0.2% (inactive) | 91.6 | -0.393 (inactive) | -5.6e-05 (inactive) | 0.00634 (inactive) | inactive | -4.14% (inactive) | -4.36% (inactive)
13 | COc1nc(-c2ccc(Cl)cc2)ccc1-c1noc(-c2ccncc2)n1 | 332 | 1.5% (inactive) | -4.2% (inactive) | 97.5 | -31.6% (inactive) | 114 | -0.223 (inactive) | -1.2e-07 (inactive) | 0.00449 (inactive) | inactive | 6.3% (inactive) | -7.25% (inactive)
14 | CC(NC(=O)NC12CC3CC(CC(C3)C1)C2)C1CCCO1 (centres undefined) | 356 | 2.9% (inactive) | 0.8% (inactive) | 80.4 | 1.7% (inactive) | 87.1 | -0.439 (inactive) | -2.2e-05 (inactive) | 0.00592 (inactive) | inactive | 15.3% (inactive) | 8.29% (inactive)
15 | Cc1cc(C(=O)CSc2nnc(-c3ccccc3)n2C)c(C)n1C | 403 | 4.4% (inactive) | 3.6% (inactive) | 88.2 | -5.3% (inactive) | 107 | -0.477 (inactive) | -5.5e-05 (inactive) | 0.00512 (inactive) | inactive | -0.894% (inactive) | 78.4% (active)
16 | CS(=O)(=O)N(CC(=O)N1CCCCCC1)c1ccc(Br)cc1 | 485 | -38.8% (inactive) | 20.1% (inactive) | 81.6 | 13.3% (inactive) | 95.6 | -0.353 (inactive) | -5.4e-05 (inactive) | 0.00619 (inactive) | inactive | 15.8% (inactive) | 16% (inactive)
17 | OC(CNCCc1ccccc1)c1ccccc1 (centres undefined) | 586 | 11% (inactive) | 14.9% (inactive) | 91.9 | 48.6% (inactive) | 55.2 | -0.37 (inactive) | -7.3e-05 (inactive) | 0.00466 (inactive) | inactive | 11.9% (inactive) | 15.7% (inactive)
18 | Cc1ccc2c(C(=O)CN3CCSCC3)c(C)[nH]c2c1 | 634 | 4.8% (inactive) | -7.9% (inactive) | 106 | 2.2% (inactive) | 104 | -0.386 (inactive) | -8.2e-05 (inactive) | 0.00551 (inactive) | inactive | -12.6% (inactive) | -12.9% (inactive)
19 | C=CCC1(O)C(=O)Nc2ccccc21 (centres undefined) | 585 | -13.3% (inactive) | -5.5% (inactive) | 106 | -66.6% (inactive) | 115 | -0.339 (inactive) | -5.2e-05 (inactive) | 0.00522 (inactive) | inactive | 16.6% (inactive) | 18.3% (inactive)
20 | COc1ccc(N2C(=O)c3cccc4cccc(c34)C2=O)nn1 | 345 | 1.5% (inactive) | 4.9% (inactive) | 105 | -81.4% (inactive) | 114 | -0.421 (inactive) | -2.8e-05 (inactive) | 0.00401 (inactive) | inactive | 9.08% (inactive) | 20.4% (inactive)
21 | CCOC(=O)c1c2n(c3ccc(O)cc13)CCCCC2 | 571 | 7.1% (inactive) | -7.5% (inactive) | 107 | -113% (inactive) | 110 | -0.413 (inactive) | -3.4e-05 (inactive) | 0.00489 (inactive) | inactive | -6.81% (inactive) | 1.43% (inactive)
22 | COc1ccc(C(NC(C)=O)c2ccc3cccnc3c2O)c(OC)c1 (centres undefined) | 444 | 2.1% (inactive) | -3% (inactive) | 90.6 | 23.6% (inactive) | 111 | -0.37 (inactive) | -5.8e-05 (inactive) | 0.00602 (inactive) | inactive | -12.8% (inactive) | 61.9% (active)
23 | CSc1ccccc1NC(=O)CN(c1ccccc1)S(=O)(=O)N(C)C | 429 | -0.8% (inactive) | 1.4% (inactive) | 96 | 4.1% (inactive) | 140 | -0.356 (inactive) | 3.3e-06 (inactive) | 0.00624 (inactive) | inactive | 15.6% (inactive) | 20.5% (inactive)
24 | O=C(CN1CCN(Cc2ccc3c(c2)OCO3)CC1)N1CCc2[nH]c3ccc(F)cc3c2C1 | 687 | 13.9% (inactive) | 6.4% (inactive) | 96.6 | 34.4% (inactive) | 101 | -0.409 (inactive) | -6.8e-05 (inactive) | 0.00435 (inactive) | inactive | 12% (inactive) | 4.08% (inactive)
25 | COc1ccccc1OCCNC(=O)c1cccs1 | 333 | 4.3% (inactive) | 12.7% (inactive) | 97.7 | -31.8% (inactive) | 99 | -0.383 (inactive) | -5.1e-05 (inactive) | 0.00529 (inactive) | inactive | -16% (inactive) | -43% (inactive)
26 | CCOC(=O)n1c(=O)oc2cc(S(=O)(=O)N3CCCCC3)ccc21 | 419 | 14.8% (inactive) | -1% (inactive) | 103 | 35.2% (inactive) | 81.5 | -0.294 (inactive) | -1.1e-05 (inactive) | 0.00583 (inactive) | inactive | 8.09% (inactive) | 16.3% (inactive)
27 | CCN(CC)c1ccc(C(=O)n2cnc3ccccc32)cc1 | 461 | 12.1% (inactive) | 7.1% (inactive) | 95.4 | -306% (inactive) | 128 | -0.284 (inactive) | -3.9e-05 (inactive) | 0.00386 (inactive) | inactive | 25.3% (inactive) | -37.1% (inactive)
